Laboratory results: ChEMBL document CHEMBL3352430, “4-Aminopyridyl-based CYP51 inhibitors as anti-Trypanosoma cruzi drug leads with improved pharmacokinetic profile and in vivo potency” (J Med Chem, 2014)
The source made the active and inactive calls. The rule behind the calls is not given here.

Experiments:
Liver [1] = experiment: Drug uptake in mouse liver at 50 mg/kg, po in 20% Kolliphor measured at 8 hrs post dose; format: ADME, organism-based; set-up: dose 50 mg/kg, route oral; conditions: in vivo
In short: (§1)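 Female Swiss Webster mice, 8 weeks old, given a single 50 mg/kg oral gavage dose in 20% HPβCD or 20% Kolliphor. Tissues taken from three mice at 2 and 8 h post dose. Homogenized by probe sonication in PBS (1:4 w/v), protein precipitated with acetonitrile, and compound measured by LC-MS/MS in μM.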

Liver [2] = experiment: Drug uptake in mouse liver at 50 mg/kg, po in 20% HP-beta-CD measured at 8 hrs post dose; format: ADME, organism-based; set-up: dose 50 mg/kg, route oral; conditions: in vivo; in short: as §1
[3] = Half life in mouse at 50 mg/kg, po in 20% Kolliphor; format: ADME, organism-based; set-up: dose 50 mg/kg, route oral; conditions: in vivo
In short: (§2)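 Female Swiss Webster mice, 8 weeks old, given one oral gavage dose of 50 mg/kg as a 10 mg/mL preparation in the named vehicle (20% HPβCD suspension or 20% Kolliphor). Plasma sampled at about 0.25, 0.5, 1, 2, 4, 6, 8, 12 and 24 h, n = 3 per time point. Protein precipitated with 5 volumes acetonitrile, filtered, then LC-MS/MS. Values are averages of three mice.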

[4] = target: Sterol 14-alpha demethylase (Trypanosoma cruzi (strain CL Brener), UniProt Q7Z1V1); experiment: Binding affinity to Trypanosoma cruzi CYP51 by UV-vis titration method; conditions: read-out: Kd(app)
Heart [5] = experiment: Drug uptake in mouse heart at 50 mg/kg, po in 20% HP-beta-CD measured at 8 hrs post dose; format: ADME, organism-based; set-up: dose 50 mg/kg, route oral; conditions: in vivo; in short: as §1
Mus musculus [6] = experiment: Toxicity in mouse assessed as mobility issues at 12.5 to 50 mg/kg, po bid in 20% Kolliphor; format: organism-based; set-up: dose 12.5-50 mg/kg, route oral; conditions: in vivo
In short: (§3)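 Mice in the four-day oral treatment study were given compound bid by gavage in 20% HPβCD or 20% Kolliphor. They were watched for weight loss, mobility problems and changes in appearance throughout dosing.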

Lung [7] = experiment: Drug uptake in mouse lung at 50 mg/kg, po in 20% Kolliphor measured at 8 hrs post dose; format: ADME, organism-based; set-up: dose 50 mg/kg, route oral; conditions: in vivo; in short: as §1
Trypanosoma cruzi [8] = experiment: Antitrypanosomal activity against Trypanosoma cruzi Y luc infected in mouse assessed as inhibition of parasitemia at 50 mg/kg, po bid in 20% HP-beta-CD administered for 4 consecutive days starting on day 3 of infection measured on day 7 post infection relative to vehicle-treated control; format: functional, organism-based; set-up: dose 50 mg/kg
In short: (§4)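 Female Swiss Webster mice, 8 weeks old, infected ip with 10^5 T. cruzi Y luc trypomastigotes. Only mice with detectable luminescence on day 3 were treated. Compound given by oral gavage bid for four days, as a suspension in 20% HPβCD or a solution in 20% Kolliphor, five mice per group. Vehicle group and benznidazole 50 mg/kg served as controls. On day 7, mice were injected ip with 150 mg/kg d-luciferin and imaged after 5 min under isoflurane. Percent inhibition calculated against untreated mice; two-tailed paired t test.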

Mus musculus [9] = experiment: Toxicity in mouse assessed as change in appearance at 12.5 to 50 mg/kg, po bid in 20% HP-beta-CD; format: organism-based; set-up: dose 12.5-50 mg/kg, route oral; conditions: in vivo; in short: as §3
[10] = AUClast in mouse at 50 mg/kg, po in 20% HP-beta-CD; format: ADME, organism-based, Plasma; set-up: time 0 - last, dose 50 mg/kg, route oral; conditions: plasma; in short: as §2
Mus musculus [11] = experiment: Toxicity in mouse assessed as change in appearance at 12.5 to 50 mg/kg, po bid in 20% Kolliphor; format: organism-based; set-up: dose 12.5-50 mg/kg, route oral; conditions: in vivo; in short: as §3
Mus musculus [12] = experiment: Toxicity in mouse assessed as weight loss at 12.5 to 50 mg/kg, po bid in 20% HP-beta-CD; format: organism-based; set-up: dose 12.5-50 mg/kg, route oral; conditions: in vivo; in short: as §3
[13] = Drug uptake in mouse skeletal muscle at 50 mg/kg, po in 20% HP-beta-CD measured at 8 hrs post dose; format: ADME, organism-based, Muscle tissue; set-up: dose 50 mg/kg, route oral; conditions: in vivo; in short: as §1
[14] = AUClast in mouse at 50 mg/kg, po in 20% Kolliphor; format: ADME, organism-based; set-up: time 0 - last, dose 50 mg/kg, route oral; conditions: plasma; in short: as §2
Trypanosoma cruzi [15] = experiment: Antitrypanosomal activity against Trypanosoma cruzi Y luc infected in mouse assessed as inhibition of parasitemia at 50 mg/kg, po bid in 20% Kolliphor administered for 4 consecutive days starting on day 3 of infection measured on day 7 post infection relative to vehicle-treated control; format: functional; in short: as §4
Heart [16] = experiment: Drug uptake in mouse heart at 50 mg/kg, po in 20% Kolliphor measured at 8 hrs post dose; format: ADME, organism-based; set-up: dose 50 mg/kg, route oral; conditions: in vivo; in short: as §1
[17] = Drug uptake in mouse skeletal muscle at 50 mg/kg, po in 20% Kolliphor measured at 8 hrs post dose; format: ADME, organism-based, Muscle tissue; set-up: dose 50 mg/kg, route oral; conditions: in vivo; in short: as §1
Trypanosoma cruzi [18] = experiment: Antitrypanosomal activity against Trypanosoma cruzi Y luc infected in mouse assessed as inhibition of parasitemia at 25 mg/kg, po bid in 20% HP-beta-CD administered for 4 consecutive days starting on day 3 of infection measured on day 7 post infection relative to vehicle-treated control; format: functional, organism-based; set-up: dose 25 mg/kg; in short: as §4
[19] = Clearance in mouse at 50 mg/kg, po in 20% HP-beta-CD; format: ADME, organism-based; set-up: dose 50 mg/kg, route oral; conditions: in vivo; in short: as §2
[20] = Drug uptake in mouse fat at 50 mg/kg, po in 20% HP-beta-CD measured at 8 hrs post dose; format: ADME, organism-based, Adipose tissue; set-up: dose 50 mg/kg, route oral; conditions: in vivo; in short: as §1
[21] = Clearance in mouse at 50 mg/kg, po in 20% Kolliphor; format: ADME, organism-based; set-up: dose 50 mg/kg, route oral; conditions: in vivo; in short: as §2
[22] = Cmax in mouse at 50 mg/kg, po in 20% Kolliphor; format: ADME, organism-based; set-up: dose 50 mg/kg, route oral; conditions: in vivo; in short: as §2
[23] = Drug uptake in mouse fat at 50 mg/kg, po in 20% Kolliphor measured at 8 hrs post dose; format: ADME, organism-based, Adipose tissue; set-up: dose 50 mg/kg, route oral; conditions: in vivo; in short: as §1
[24] = Tmax in mouse at 50 mg/kg, po in 20% HP-beta-CD; format: ADME, organism-based; set-up: dose 50 mg/kg, route oral; conditions: in vivo; in short: as §2
Mus musculus [25] = experiment: Toxicity in mouse assessed as weight loss at 12.5 to 50 mg/kg, po bid in 20% Kolliphor; format: organism-based; set-up: dose 12.5-50 mg/kg, route oral; conditions: in vivo; in short: as §3
[26] = Half life in mouse at 50 mg/kg, po in 20% HP-beta-CD; format: ADME, organism-based; set-up: dose 50 mg/kg, route oral; conditions: in vivo; in short: as §2
[27] = Tmax in mouse at 50 mg/kg, po in 20% Kolliphor; format: ADME, organism-based; set-up: dose 50 mg/kg, route oral; conditions: in vivo; in short: as §2
Mus musculus [28] = experiment: Toxicity in mouse assessed as mobility issues at 12.5 to 50 mg/kg, po bid in 20% HP-beta-CD; format: organism-based; set-up: dose 12.5-50 mg/kg, route oral; conditions: in vivo; in short: as §3
[29] = Cmax in mouse at 50 mg/kg, po in 20% HP-beta-CD; format: ADME, organism-based; set-up: dose 50 mg/kg, route oral; conditions: in vivo; in short: as §2
Intestine [30] = experiment: Drug uptake in mouse intestine at 50 mg/kg, po in 20% HP-beta-CD measured at 8 hrs post dose; format: ADME, organism-based; set-up: dose 50 mg/kg, route oral; conditions: in vivo; in short: as §1
C2C12 = experiment: Cytotoxicity against mouse C2C12 cells up to 10 uM; format: cell-based
In short: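 Mouse C2C12 myoblasts infected with T. cruzi CA-I/72, then exposed at 24 h postinfection to compound at 10 μM down to 5 pM in 5-fold steps for 72 h at 37 °C. Cells fixed in paraformaldehyde, stained with DAPI and scored by automated imaging. Triplicate wells; uninfected and infected untreated wells as controls.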

Intestine [31] = experiment: Drug uptake in mouse intestine at 50 mg/kg, po in 20% Kolliphor measured at 8 hrs post dose; format: ADME, organism-based; set-up: dose 50 mg/kg, route oral; conditions: in vivo; in short: as §1
Lung [32] = experiment: Drug uptake in mouse lung at 50 mg/kg, po in 20% HP-beta-CD measured at 8 hrs post dose; format: ADME, organism-based; set-up: dose 50 mg/kg, route oral; conditions: in vivo; in short: as §1

Sterol 14-alpha demethylase, sequence (Q7Z1V1 whole entry): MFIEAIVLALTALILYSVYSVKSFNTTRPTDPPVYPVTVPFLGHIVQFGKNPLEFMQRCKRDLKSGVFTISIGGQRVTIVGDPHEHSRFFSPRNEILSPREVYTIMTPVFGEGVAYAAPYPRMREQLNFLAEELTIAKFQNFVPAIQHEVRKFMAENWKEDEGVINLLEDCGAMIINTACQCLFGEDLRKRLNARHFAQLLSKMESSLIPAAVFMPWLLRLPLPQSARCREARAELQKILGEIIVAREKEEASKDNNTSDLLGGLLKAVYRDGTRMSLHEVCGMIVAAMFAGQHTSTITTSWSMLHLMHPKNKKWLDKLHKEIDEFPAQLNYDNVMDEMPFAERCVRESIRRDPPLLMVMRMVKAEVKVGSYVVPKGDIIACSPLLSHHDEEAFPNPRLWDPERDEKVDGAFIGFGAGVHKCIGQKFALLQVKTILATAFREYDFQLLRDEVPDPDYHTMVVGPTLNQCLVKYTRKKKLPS

In the case of `O=C(N[C@H](Cc1c[nH]c2ccccc12)C(=O)Nc1ccncc1)c1ccc(N2CCN(c3ccc(F)cc3F)CC2)cc1F`, the Drug uptake (Liver [1]) is reported as “Active”, the Drug uptake (Liver [2]) is reported as “Active” and the half-life [3] is reported as 4.39 h. For the same molecule, the Kd [4] was at most 10 nM, the Drug uptake (Heart [5]) was “Active” and the Activity (Mus musculus [6]) was “Non-toxic”. The Drug uptake (Lung [7]) was “Active”, the inhibition (Trypanosoma cruzi [8]) was “Active” and the Activity (Mus musculus [9]) was “Non-toxic”. The AUC(0-t) [10] was 16.7 µM·h, the Activity (Mus musculus [11]) was “Non-toxic” and the Activity (Mus musculus [12]) was “Non-toxic”. The Drug uptake [13] was “Active”, the AUC(0-t) [14] was 29.6 µM·h and the inhibition in vivo at 50 mg/kg (Trypanosoma cruzi [15]) was 98.4%. The Drug uptake (Heart [16]) was “Active”, the Drug uptake [17] was “Active” and the inhibition (Trypanosoma cruzi [18]) was “Active”. For the same molecule, the CL/F [19] was 42.8 mL/min/kg, the Drug uptake [20] was “Active” and the CL/F [21] was 38.8 mL/min/kg. The Cmax [22] was 5.94 µM, the Drug uptake [23] was “Active” and the Tmax [24] was 4.67 h. For the same molecule, the Activity (Mus musculus [25]) was “Non-toxic”, the half-life [26] was 6.88 h and the Tmax [27] was 2.33 h. The Activity (Mus musculus [28]) was “Non-toxic”, the Cmax [29] was 3.27 µM and the Drug uptake (Intestine [30]) was “Active”. For the same molecule, the Activity (C2C12) was “Non-toxic”, the Drug uptake (Intestine [31]) was “Active” and the Drug uptake (Lung [32]) was “Active”.
